Measurements collected from several papers.
Compare with care: the assays were run in different laboratories.
Effect on: enzyme activity
Action: inhibitor
BRAF V600E: Serine/threonine-protein kinase B-raf (BRAF, Homo sapiens, UniProt P15056, V600E)
BRAF: Serine/threonine-protein kinase B-raf (BRAF, Homo sapiens, UniProt P15056)

Compound	target	method	concentration	inhibition [%]
Cc1ccc(N=Nc2sc(NN=C(CS(=O)(=O)c3ccccc3)c3ccc(C)cc3)nc2C)cc1	BRAF V600E	ATP luminescence	10 µM	87
COc1cc2nccc(Oc3ccc(NC(=O)c4c5n(n(-c6ccc(F)cc6)c4=O)CCCC5)cc3)c2cc1OC	BRAF	–	0.1 µM	18
CS(=O)(=O)Nc1cccc(-c2csc(NC(=O)CSc3nc4nccnc4c(=O)n3CCc3ccccc3)n2)c1	BRAF V600E	–	10 µM	2
CN1CC(Oc2cnc(C#N)cc2-c2ccn3nc(NC(=O)C4CC4)cc3c2)C1	BRAF	–	1 µM	2
Cn1cncc1C1=CN(c2ncnc3[nH]cnc23)CCS1	BRAF	radiometric	50 nM	12.9
O=C(CSc1nc2nccnc2c(=O)n1CCc1ccccc1)Nc1nccs1	BRAF	–	10 µM	9
COc1cc(-c2cc(-c3ccc(N4CCNCC4)cc3)cnc2N)cc(OC)c1OC	BRAF V600E	–	0.1 µM	5
Cc1ccc(C(CS(=O)(=O)c2ccccc2)=NNC(N)=S)cc1	BRAF V600E	ATP luminescence	10 nM	31
CN(C)C1CCN(CC#Cc2nn(C3CCCC3)c3nc(NCc4ccccc4)ncc23)C1 (centres unmarked)	BRAF	FRET	10 µM	1
COc1cc2ncnc(Nc3ccc(Oc4ccccc4)cc3C)c2cc1OC	BRAF	–	1 µM	7
Cc1ccc(C(CS(=O)(=O)c2ccccc2)=NNC2=NC(=O)C(=NNc3ccccc3)S2)cc1	BRAF V600E	ATP luminescence	0.1 µM	54
